In one experiment the test system is Rattus norvegicus. Nature of the experiment: Effective dose to inhibit AII-induced pressor response in pithed rats, was determined in vivo after intraduodenal administration. The note with it: read-out: ID50 (the source's name).
For experiment [1], the target named is T1, Angiotensin II receptor (AT-1) type-1 (Rattus norvegicus, UniProt P29089+P25095).
T1 sequence (P29089 whole entry): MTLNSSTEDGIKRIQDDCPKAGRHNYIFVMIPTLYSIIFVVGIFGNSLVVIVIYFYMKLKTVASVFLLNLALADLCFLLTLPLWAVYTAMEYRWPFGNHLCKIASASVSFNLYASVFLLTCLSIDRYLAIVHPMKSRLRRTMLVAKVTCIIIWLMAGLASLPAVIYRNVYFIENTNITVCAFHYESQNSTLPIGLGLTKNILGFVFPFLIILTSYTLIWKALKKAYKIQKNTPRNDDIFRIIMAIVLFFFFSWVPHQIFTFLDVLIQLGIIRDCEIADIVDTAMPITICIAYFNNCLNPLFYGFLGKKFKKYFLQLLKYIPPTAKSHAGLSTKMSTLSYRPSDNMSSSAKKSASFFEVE
T1 sequence (P25095 whole entry): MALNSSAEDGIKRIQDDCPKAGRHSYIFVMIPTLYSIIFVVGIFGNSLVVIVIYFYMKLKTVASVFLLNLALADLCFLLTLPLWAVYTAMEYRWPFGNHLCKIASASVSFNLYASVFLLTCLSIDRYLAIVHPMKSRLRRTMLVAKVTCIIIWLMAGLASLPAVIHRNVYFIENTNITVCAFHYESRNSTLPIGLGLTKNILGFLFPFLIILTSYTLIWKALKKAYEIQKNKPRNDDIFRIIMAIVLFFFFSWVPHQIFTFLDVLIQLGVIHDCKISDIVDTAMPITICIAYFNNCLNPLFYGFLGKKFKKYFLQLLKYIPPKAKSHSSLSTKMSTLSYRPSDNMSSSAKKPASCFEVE
Nature of the experiment: Specific binding inhibition of [125I]AII to Angiotensin II receptor, type 1 in rat liver membrane. It is filed as cell membranes.

Experiment [2] concerns the target T2, Angiotensin II receptor (AT-1) type-1 (Rattus norvegicus) (UniProt P29089+P25095). Nature of the experiment: Inhibition of pressor response induced by infusion of AII in rats when dose is administered intravenously. It is filed as functional. A digest of the protocol:
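Normotensive Sprague-Dawley pithed rats (n = 4), BP recorded by carotid catheter. AII 0.75 μg/kg injected via jugular vein; three control responses taken. Each later AII challenge followed, by 5 min, an iv injection of antagonist at increasing doses, in water or water with 2 equiv NaOH.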

The target in experiment [3] is T2, Angiotensin II receptor (AT-1) type-1 (Rattus norvegicus). Description: Inhibition of pressor response induced by infusion of angiotensin II in rats, administered perorally. It is filed as functional. Put shortly:
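Sprague-Dawley rats (n = 18-28) dosed by gastric tube in groups; vehicle water or water with 2 equiv NaOH; controls given water. At 50 min rats anaesthetised, pithed, ventilated, with carotid and jugular catheters. At 1 h post-dose AII 0.75 μg/kg iv given.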

For orientation: IC50 means the point on the concentration scale where inhibition reaches its midpoint. Turning to `CCCCc1nc(SC)c(C(=O)O)n1Cc1ccc(-c2ccccc2S(=O)(=O)NS(=O)(=O)CC)cc1`, the ED50 in the experiment on Rattus norvegicus was > 1 mg/kg. Also, the IC50 in experiment [1] was found to be 1100 pM.
For `CCCCc1nc(SC)c(C(=O)O)n1Cc1ccc(-c2ccccc2S(=O)(=O)NC(=O)OCC)cc1`, the values for the ID50 in experiment [2] and in experiment [3] were 0.07 mg/kg and 0.38 mg/kg, respectively. The IC50 in experiment [1] was 900 pM.
In the case of `CCCCc1nc(SC)c(C(=O)OCc2ccccc2)n1Cc1ccc(-c2ccccc2S(=O)(=O)NC(=O)NCCC)cc1`, the ID50 worked out at 0.2 mg/kg in experiment [2] and 1.73 mg/kg in experiment [3]. Further, the IC50 in experiment [1] was 100 pM.
The matching figures for `CCCCc1nc(SC)c(C(=O)O)n1Cc1ccc(-c2ccccc2S(N)(=O)=O)cc1`: 5.6 mg/kg, > 30 mg/kg and 36000 pM.
In the case of `CCCCc1nc(SC)c(C(=O)O)n1Cc1ccc(-c2ccccc2S(=O)(=O)NC(=O)CCC)cc1`, the ID50 in experiment [2] is 0.06 mg/kg; in experiment [3], 0.95 mg/kg. In experiment [1], the IC50 is 200 pM.
For `CCCCc1nc(SC)c(C(=O)NC)n1Cc1ccc(-c2ccccc2S(=O)(=O)NC(=O)NCCC)cc1` the same measures were 0.02 mg/kg, 4.86 mg/kg and 2100 pM.
The matching figures for `CCCCc1nc(SCCCCO)c(C(=O)O)n1Cc1ccc(-c2ccccc2S(=O)(=O)NC(=O)NCCC)cc1`: 0.12 mg/kg, 9.81 mg/kg and 400 pM.

The values are drawn from ChEMBL document CHEMBL1128415 (J Med Chem, 1995).
